Data set [1] is described as follows: Half-life was measured in 10% human serum at 1 mM concentration. Format: ADME. An outline of the steps: (§1)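 Medium was 45 mL 0.5 M KCl, 0.5 mL phosphate buffer and 5.0 mL human serum (protein 69–78 mg/mL, BSA standard), N2-purged 2 h with pH held at 7.2–7.6 using 0.1 N HCl. Ester (0.05 or 0.5 mmol) was added; a pH-stat held 7.35 with 0.1 or 0.5 N NaOH at 37 °C. Half-life was calculated from base consumed.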

Data set [2] is described as follows: Half-life was measured in 0.5 M KCl at 10 mM concentration. The format is ADME. Conditions: 0.5 M KCl solution. The gist of the method:
(§2)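 Chemical stability was measured with 0.5 mmol ester in 50 mL 0.5 M KCl plus 0.5 mL pH 7.00 phosphate buffer (10 mM), at pH 7.35 and 37 °C. pH-stat titration with 0.5 N NaOH recorded base consumption against time for the 2 acid equivalents released. Pseudo-first-order half-life, mean of at least two runs.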

Data set [3] in a line: Half-life was measured in 10% human serum at 10 mM concentration. The format is ADME. An outline of the steps: as §1
A short description of data set [4]: Half-life was measured in 10% human serum at 10 mM of ester. The format is ADME. The gist of the method:
as §1

The species entered for data set [5] is Mus musculus. Nature of the data set: Compound was tested for anticonvulsant activity by measuring its effect on convulsions induced by bicuculline in mice. The format is functional. An outline of the steps: (§3)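 Mice, at least five per group at each time point, received the ester ip; convulsions were induced 0.5, 1, 2, 3, 4, 5, 6, 17 and 24 h later. Value is the minimum effective anticonvulsant dose (mg/kg), with the time between dosing and onset of activity.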

The species entered for data set [6] is Mus musculus. Nature of the data set: Compound was tested for anticonvulsant activity by measuring its effect on convulsions induced by isoniazide in mice. The format is functional. An outline of the steps:
as §3

Data set [7] is filed under the species Mus musculus. Put plainly: Compound was tested for anticonvulsant activity by measuring its effect on convulsions induced by electroshock in mice. Format: functional. An outline of the steps: as §3
The nature of data set [8]: Half-life was measured in 0.5 M KCl at 10 mM dose. Format: ADME. Conditions: 0.5 M KCl solution. An outline of the steps:
as §2

Data set [9] is described as follows: Half-life was measured in 10% human serum at 1 mM dose. The format is ADME. An outline of the steps: as §1
A short description of data set [10]: Half-life was measured in 10% human serum at 10 mM dose. The format is ADME. The gist of the method: as §1

Where only a bound is given, the exact number is not on record here.

For the molecule `CCCCC(=O)OCOC(=O)C1=CCNCC1.O=C(O)/C=C/C(=O)O`, in [1], the half-life – broadly, the time in which the quantity being followed falls by half – at 1000 µM is 0.03 h. For the same molecule, the half-life at 10000 µM was 12 h in [2] and 0.28 h in data set [3].

Regarding `COC(=O)C1=CCNCC1.Cl`, the half-life at 10000 µM in data set [4] is 430 h.

With `CC(C)CC(=O)OCOC(=O)C1=CCNCC1.O=C(O)/C=C/C(=O)O`, the half-life at 1000 µM in data set [1] is 0.72 h. Besides, the half-life at 10000 µM was 13.3 h in data set [2] and 3.5 h in data set [3].

`Br.CCOC(=O)COC(=O)C1=CCNCC1` gave a half-life at 10000 µM in data set [4] of 300 h.

Molecule `O=C(O)/C=C/C(=O)O.O=C(OCOC(=O)C1CCCCC1)C1=CCNCC1` had a half-life at 1000 µM in [1] of 0.03 h. Besides, the half-life at 10000 µM is 10 h in data set [2] and 0.14 h in data set [3].

Regarding `CCC(CC)C(=O)OCOC(=O)C1=CCNCC1.O=C(O)/C=C/C(=O)O`, in data set [1], the half-life at 1000 µM was 2.3 h. Further, the half-life at 10000 µM in [2] is 15.7 h; in data set [3], 7.9 h.

In data set [1], `CCCCCC(=O)OCOC(=O)C1=CCNCC1.O=C(O)/C=C/C(=O)O` had a half-life at 1000 µM of 0.06 h. Moreover, the half-life at 10000 µM is 13 h in data set [2] and 0.32 h in data set [3].

Take `CC(C)(C)C(=O)OCOC(=O)C1=CCNCC1.O=C(O)/C=C/C(=O)O`: the results for the Anticonvulsant dose in the data set filed under Mus musculus [5], in the data set filed under Mus musculus [6] and in the data set listed under Mus musculus [7] were 20 mg/kg, above 160 mg/kg and 10 mg/kg, respectively. This molecule showed a half-life at 1000 µM in [1] of 4.6 h. In addition, the half-life at 10000 µM was 17.1 h in data set [2] and 14.9 h in data set [3].

For the molecule `Cl.O=C(O)C1=CCNCC1` [ISOGUVACINE HYDROCHLORIDE], the Anticonvulsant dose is above 80 mg/kg in the data set listed under Mus musculus [5], above 160 mg/kg in the data set listed under Mus musculus [6] and above 80 mg/kg in the data set listed under Mus musculus [7].

Regarding `CCC(=O)OCOC(=O)C1=CCNCC1.O=C(O)/C=C/C(=O)O`, the Anticonvulsant dose in the data set listed under Mus musculus [5] was above 80 mg/kg; in the data set filed under Mus musculus [6], 40 mg/kg; in the data set listed under Mus musculus [7], above 80 mg/kg. The half-life at 10000 µM in [8] was 11.1 h; in data set [10], 0.54 h. Moreover, the half-life at 1000 µM in data set [9] was 0.17 h.

For `CC(C)C(=O)OCOC(=O)C1=CCNCC1.O=C(O)/C=C/C(=O)O`, the half-life at 1000 µM in [1] is 0.13 h. Also, the half-life at 10000 µM was 10.8 h in data set [2] and 0.73 h in [3].

In the case of `Br.CCCCOC(=O)C1=CCNCC1`, the Anticonvulsant dose in the data set listed under Mus musculus [5] is 40 mg/kg; in the data set filed under Mus musculus [6], above 160 mg/kg; in the data set filed under Mus musculus [7], 40 mg/kg. The molecule further showed a half-life at 10000 µM in data set [4] of 600 h.

With `O=C(O)/C=C/C(=O)O.O=C(OCOC(=O)c1ccccc1)C1=CCNCC1`, the Anticonvulsant dose is above 80 mg/kg in the data set listed under Mus musculus [5], above 160 mg/kg in the data set filed under Mus musculus [6] and above 80 mg/kg in the data set filed under Mus musculus [7]. Further, the half-life at 1000 µM in data set [1] was 0.07 h. For the same molecule, the half-life at 10000 µM is 9.3 h in data set [2] and 0.4 h in data set [3].

`CCCC(=O)OCOC(=O)C1=CCNCC1.O=C(O)/C=C/C(=O)O`: the half-life at 1000 µM in data set [1] is 0.06 h. Further, the half-life at 10000 µM in [2] is 11.7 h; in [3] it was 0.25 h.

For the molecule `CC(=O)OCOC(=O)C1=CCNCC1.O=C(O)/C=C/C(=O)O`, the Anticonvulsant dose in the data set filed under Mus musculus [5] was above 80 mg/kg; in the data set listed under Mus musculus [6] it was 40 mg/kg; in the data set listed under Mus musculus [7], 5 mg/kg. The half-life at 1000 µM in [1] is 0.6 h. The half-life at 10000 µM in data set [2] was 10.9 h; in data set [3], 1.2 h.

Source of the values: ChEMBL document CHEMBL1121795, “Esters of isoguvacine as potential prodrugs” (J Med Chem, 1981).
